Results reported in ChEMBL document CHEMBL4706553, “Discovery of potent small molecule PROTACs targeting mutant EGFR” (Eur J Med Chem, 2020).
Activity calls are given as the source filed them.

Tests used:
[1] = system: von Hippel-Lindau disease tumor suppressor/Epidermal growth factor receptor (Homo sapiens), P00533+P40337 [UNDEFINED MUTATION]; test: Protac activity at VHL/EGFR del19 mutant in human HCC827 cells assessed as induction of EGFR degradation at 1 to 33 nM incubated for 24 hrs by Western blot analysis; format: cell-based; conditions: dose 1-33 nM
Method in brief: (§1)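 HCC827 cells seeded at 0.5–1 × 10⁶ per well, grown 24 h, then treated at the stated concentrations for 24 h. EGFR^del19 level by Western blot with anti-EGFR antibody and β-actin loading control.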

[2] = system: von Hippel-Lindau disease tumor suppressor/Epidermal growth factor receptor (Homo sapiens), P00533+P40337 [L858R,T790M]; test: Protac activity at VHL/EGFR L858R/T790M mutant in human H1975 cells assessed as induction of degradation of EGFR at 0.33 to 1 uM incubated for 24 hrs by Western blot analysis; format: cell-based; conditions: NCI-H1975, dose 0.33-1 µM
Method in brief: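 H1975 cells, after 24 h seeding, treated at the stated concentrations for 24 h. EGFR by Western blot with β-actin loading control.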

NCI-H1975 = test: Antiproliferative activity against human H1975 cells expressing EGFR L858R/T790M mutant assessed as cell growth inhibition measured after 72 hrs by MTT assay; format: functional, cell-based; conditions: NCI-H1975, 72 h
Method in brief: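 MTT assay on H1975 cells grown in RPMI-1640 with 10% heat-inactivated FBS and 1% penicillin-streptomycin at 37 °C and 5% CO₂. Cells were seeded at 3000–8000 per well and left 24 h, then exposed to a concentration series for 72 h. MTT (5 mg/mL stock in PBS) was added for 4 h, supernatant removed and formazan dissolved in DMSO. IC50 was fitted by nonlinear regression (log inhibitor vs response).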

HCC827 = test: Antiproliferative activity against human HCC827 cells expressing EGFR del19 mutant assessed as cell growth inhibition measured after 72 hrs by MTT assay; format: functional, cell-based; conditions: HCC827, 72 h
Method in brief: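 HCC827 cells were kept in RPMI-1640 with 10% heat-inactivated FBS, 1% sodium pyruvate, 1% glutamine and 1% penicillin-streptomycin at 37 °C and 5% CO₂, seeded at 3000–8000/well and rested 24 h. Compounds were applied as a concentration series for 72 h. MTT (5 mg/mL stock in PBS) was given for 4 h, then medium was removed and DMSO added. IC50 came from nonlinear regression (log inhibitor vs response).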

HepG2 = test: Antiproliferative activity against human HepG2 cells expressing VEGFR2 assessed as cell growth inhibition measured after 72 hrs by MTT assay; format: functional, cell-based; conditions: HepG2, 72 h
Method in brief: (§2)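 Cells were seeded at 3000–8000/well and allowed 24 h, then exposed to serial compound concentrations for 72 h. MTT (5 mg/mL stock in PBS) was added for 4 h, supernatant removed and DMSO added. IC50, defined as 50% growth inhibition, was derived by nonlinear regression (log inhibitor vs response).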

[3] = system: Protein cereblon/Epidermal growth factor receptor (Homo sapiens), P00533+Q96SW2 [UNDEFINED MUTATION]; test: Protac activity at CRBN/EGFR del19 mutant in human HCC827 cells assessed as induction of EGFR degradation at 333 nM measured after 24 hrs by Western blot analysis; format: cell-based; method in brief: as §1
[4] = system: Protein cereblon/Epidermal growth factor receptor (Homo sapiens), P00533+Q96SW2 [UNDEFINED MUTATION]; test: Protac activity at CRBN/EGFR del19 mutant in human HCC827 cells assessed as induction of EGFR degradation at 33 nM measured after 24 hrs by Western blot analysis; format: cell-based; method in brief: as §1
A-431 = test: Antiproliferative activity against human A431 cells expressing wild type EGFR assessed as cell growth inhibition measured after 72 hrs by MTT assay; format: functional, cell-based; conditions: A-431, 72 h; method in brief: as §2
[5] = target: von Hippel-Lindau disease tumor suppressor/Epidermal growth factor receptor (Homo sapiens, UniProt P00533+P40337); test: Protac activity at VHL/EGFR del19 mutant in human HCC827 cells assessed as induction of EGFR degradation measured after 24 hrs by Western blot analysis; format: cell-based; method in brief: as §1

Row | Structure (SMILES) | Activity [1] | Activity [2] | IC50 (NCI-H1975) | IC50 (HCC827) | IC50 (HepG2) | Activity [3] | Activity [4] | IC50 (A-431) | DC50 [5]
1 | Cc1ncsc1-c1ccc(CNC(=O)[C@@H]2C[C@H](O)CN2C(=O)[C@@H](NC(=O)CCCCCCN2CCN(c3ccc(Nc4ncc5nc(Nc6ccccc6)n(C6CCCC6)c5n4)cc3)CC2)C(C)(C)C)cc1 | inactive | inactive | > 10000 nM | 15.8 nM |  |  |  |  | 
2 | O=C1CCC(N2Cc3c(NC(=O)CCCCCCCN4CCN(c5ccc(Nc6ncc7nc(Nc8ccccc8)n(C8CCCC8)c7n6)cc5)CC4)cccc3C2=O)C(=O)N1 (configuration not stated) |  |  | 3780 nM | 2.61 nM | > 5000 nM | inactive | Active | 240 nM | 
3 | CN(CCOCCOCCN1CCN(c2ccc(Nc3ncc4nc(Nc5ccccc5)n(C5CCCC5)c4n3)cc2)CC1)CC(=O)Nc1cccc2c1CN(C1CCC(=O)NC1=O)C2=O (configuration not stated) |  |  | 1210 nM | 1.39 nM | > 5000 nM | inactive | Active | 2670 nM | 
4 | COc1cc2ncnc(Nc3ccc(F)c(Cl)c3)c2cc1OCCCCCOCCOCCC(=O)N[C@H](C(=O)N1C[C@H](O)C[C@H]1C(=O)NCc1ccc(-c2scnc2C)cc1)C(C)(C)C |  |  |  |  |  |  |  |  | 11.7 nM
